Six compounds from ChEMBL document CHEMBL4699666, “Cyclic Peptidyl Inhibitors against CAL/CFTR Interaction for Treatment of Cystic Fibrosis” (J Med Chem, 2020) can be followed below.

Series [1] can be described thus: Drug uptake in human HeLa cells assessed as absolute cytosolic entry efficiency at 5 uM incubated for 2 hrs by flow cytometry. The series is classed as ADME, subcellular, Cytoplasm. Background: Flow cytometry measures light scatter and fluorescence of single cells or particles in a stream.
In series [2] the target is T1, Golgi-associated PDZ and coiled-coil motif-containing protein (Homo sapiens, UniProt Q9HD26). Nature of the series: Binding affinity to C-terminal His6 tagged CAL PDZ domain (unknown origin) expressed in Escherichia coli BL21 incubated for 1 hr using FAM-22 probe by fluorescence polarization based competition assay. A general note: In fluorescence polarisation assays a small probe gives low polarisation when free and higher when bound to something large.

The nature of series [3]: Half life in 25% human serum at 100 uM incubated for 24 hrs at 37 degC by HPLC analysis. The series is classed as ADME, cell-free. A digest of the protocol: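 Human serum diluted 1:4 in DPBS was pre-warmed to 37 °C, and peptide (100 μM final) was incubated in it at 37 °C. At each time point, aliquots were deproteinized with 15% TCA in MeOH plus MeCN for 24 h at 4 °C and centrifuged. Supernatants were analysed by reversed-phase HPLC, reading at 214 nm, for intact peptide remaining.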

Series [4] in a line: Drug uptake in human HeLa cells at 5 uM incubated for 2 hrs by flow cytometry relative to CPP9. It is filed as ADME, cell-based. A digest of the protocol:
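Naphthofluorescein-labelled cyclic peptides (5 μM final, 0.5% DMSO, in DMEM with 10% FBS) were applied to HeLa cells, seeded the day before at 15 × 10^4 per well, for 2 h at 37 °C. Cells were washed with cold DPBS, trypsinized and analysed by flow cytometry. Mean fluorescence was expressed as % of CPP9; n = 3.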

In series [5] the test system is Epithelial cell. Nature of the series: Inhibition of CAL and CFTR F508del mutant interaction in human CF-HBE cells isolated from patient with F508del mutation assessed as increase in short-circuit current at 100 nM incubated for 24 hrs in presence of 5 uM VX-809 by relative to VX-809 alone. It is filed as cell-based. To be noted: time 2.0 hrs, in the assay text read “incubated for 2 hrs” for “incubated for 24 hrs”. The method, boiled down: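 Primary F508del-homozygous bronchial epithelia from one donor, grown at air/liquid interface, were treated with 5 μM VX-809 for 48 h, then with 100 nM peptide for 2 h. Short-circuit current was measured in an Ussing chamber and scaled to VX-809 alone (100%). Results are 2–3 replicates per condition.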

Series [6] is described as follows: Drug metabolism in human HCT-116 cells assessed as formation of (2S)-2-[[(2S)-2-[[(2S,3R)-2-[[(2R)-2-[[(2S)-1-[(2S)-2-[[(2S)-2-[[(2S)-2-[[(2S)-2-[[(2R)-2-[[(2R)-2-acetamido-3-sulfanyl-propanoyl]amino]-5-guanidino-pentanoyl]amino]-5-guanidino-pentanoyl]amino]-5-guanidino-pentanoyl]amino]-3-(2-naphthyl)propanoyl]amino]-3-(benzothiophen-3-yl)propanoyl]piperidine-2-carbonyl]amino]-3-methyl-3-sulfanyl-butanoyl]amino]-3-hydroxy-butanoyl]amino]-5-guanidino-pentanoyl]amino]-3,3-dimethyl-butanoic acid at 5 uM incubated for 4 to 24 hrs by MALDI-TOF-TOF mass spectrometry. The series is classed as ADME, cell-based. Conditions: hct-116, 5 µM, time 4-24 hrs. A digest of the protocol: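 HCT116 spheroids (7,000 cells seeded on agarose, grown 12 days) were exposed to 5 μM cyclic peptide for 4 or 24 h. They were washed, gelatin-embedded and cut into 16 μm sections. Positive-ion MALDI-TOF-TOF imaging (m/z 360–1400) gave heatmaps, scaled to the most intense signal, for intact peptide and about 20 possible proteolytic fragments.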

Series [7] has as its system NCI-H358. Nature of the series: Toxicity in human NCI-H358 cells assessed as reduction in cell viability up to 50 uM incubated for 72 hrs by MTT assay. The series is classed as cell-based. To be noted: nci-h358, 72 h. A digest of the protocol:
(§1)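 CFBE41o-, HCT116 or H358 cells were seeded at 5 × 10^3 per well and the next day exposed for 72 h at 37 °C to serial dilutions of peptide in DPBS at constant 0.5% DMSO. MTT was added for 4 h, formazan was solubilized with SDS-HCl overnight and absorbance read at 565 nm. Viability was expressed relative to 0.5% DMSO controls (100%); n = 3.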
Background: Formazan colour is commonly taken as a measure of viable cells.

The test system of series [8] is HCT-116. Nature of the series: Toxicity in human HCT-116 cells assessed as reduction in cell viability up to 50 uM incubated for 72 hrs by MTT assay. It is filed as cell-based. Conditions: hct-116, 72 h. The method, boiled down:
as §1

Series [9] in a line: Toxicity in human CFBE41o- cells assessed as reduction in cell viability up to 50 uM incubated for 72 hrs by MTT assay. The series is classed as cell-based. A digest of the protocol:
as §1

For series [10], the system named is Epithelial cell. Nature of the series: Inhibition of CAL and CFTR F508del mutant interaction in human CF-HBE cells isolated from patient with F508del mutation assessed as increase in short-circuit current incubated for 24 hrs in presence of 5 uM VX-661 by relative to VX-661 alone. It is filed as cell-based. A digest of the protocol:
(§2)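 Primary bronchial epithelia from F508del/F508del donors (three donors) were grown at air/liquid interface and given corrector (5 μM VX-661) or none. After 24 h, peptide or DMSO was applied apically in Hank's solution for 1 h, then removed, and cells were kept a further 24 h. Ussing chambers used Ringer's with a low-chloride apical side. Isc changes were read after forskolin (10 μM) activation and Inh-172 inhibition; n = 5 filters.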

Series [11] has as its system Cystic fibrosis transmembrane conductance regulator (Homo sapiens), P13569 [F508del]. Nature of the series: Corrector activity at CFTR F508del mutant in human CF-HBE cells isolated from patient with F508del mutation assessed as increase in short-circuit current at 5 uM incubated for 24 hrs. The series is classed as cell-based. To be noted: Epithelial cell, filed as activator. A digest of the protocol:
as §2

The target of series [12] is T2, Na(+)/H(+) exchange regulatory cofactor NHE-RF2 (Homo sapiens, UniProt Q15599). Nature of the series: Binding affinity to NHERF2 PDZ1 domain (unknown origin) expressed in Escherichia coli BL21 incubated for 1 hr by fluorescence polarization based competition assay. A digest of the protocol: (§3)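 CAL, NHERF1 and NHERF2 PDZ domains carried a C-terminal His6 tag, were expressed in E. coli BL21 (0.1 mM IPTG, 16 h at 18 °C) and purified on Ni-NTA. For direct binding, 50 nM fluorescein-labelled peptide was titrated with PDZ protein (0–2.5 μM CAL; 0–25 μM NHERF1/2) in PBS pH 7.4 with 0.01% Triton X-100 and 2 mM TCEP for 1 h at room temperature. Fluorescence polarization gave KD; n = 3.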

Series [13] addresses T1, Golgi-associated PDZ and coiled-coil motif-containing protein. Nature of the series: Binding affinity to C-terminal His6 tagged CAL PDZ domain (unknown origin) expressed in Escherichia coli BL21 incubated for 1 hr by fluorescence polarization assay.
Series [14] addresses T3, Na(+)/H(+) exchange regulatory cofactor NHE-RF1 (Homo sapiens, UniProt O14745).
T3 sequence (O14745 whole entry): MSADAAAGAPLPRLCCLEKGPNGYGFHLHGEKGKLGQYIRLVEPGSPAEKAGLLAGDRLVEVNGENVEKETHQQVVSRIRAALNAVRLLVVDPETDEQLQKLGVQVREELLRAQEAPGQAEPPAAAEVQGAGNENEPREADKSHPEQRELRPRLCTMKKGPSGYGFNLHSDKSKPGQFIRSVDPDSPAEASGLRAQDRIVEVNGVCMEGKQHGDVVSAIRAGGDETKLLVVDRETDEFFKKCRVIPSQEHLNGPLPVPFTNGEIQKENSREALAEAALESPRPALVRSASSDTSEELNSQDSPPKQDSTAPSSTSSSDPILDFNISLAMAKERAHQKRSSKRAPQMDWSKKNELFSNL
Nature of the series: Binding affinity to NHERF1 PDZ1 domain (unknown origin) expressed in Escherichia coli BL21 incubated for 1 hr by fluorescence polarization based competition assay. The method, boiled down:
as §3

The target of series [15] is T2, Na(+)/H(+) exchange regulatory cofactor NHE-RF2. Nature of the series: Binding affinity to NHERF2 PDZ2 domain (unknown origin) expressed in Escherichia coli BL21 incubated for 1 hr by fluorescence polarization based competition assay.
For series [16], the species on record is Homo sapiens. Nature of the series: Selectivity index, ratio of Kd for binding affinity to NHERF2 PDZ1 domain (unknown origin) expressed in Escherichia coli BL21 to Kd for binding affinity to C-terminal His6 tagged CAL PDZ domain (unknown origin) expressed in Escherichia coli BL21. A digest of the protocol:
as §3

For series [17], the species on record is Homo sapiens. Nature of the series: Selectivity index, ratio of Kd for binding affinity to NHERF1 PDZ1 domain (unknown origin) expressed in Escherichia coli BL21 to Kd for binding affinity to C-terminal His6 tagged CAL PDZ domain (unknown origin) expressed in Escherichia coli BL21. A digest of the protocol:
as §3

SMILES strings stand for the structures. Active and inactive are the calls of the source. No cut-off for these calls is given here. Positions of bridges follow the written chain, without caps; N, C: chain ends. Non-standard residues stand in square brackets, D forms with d. Residues, ends and D or L forms follow the SMILES beside them. 2Nal = N[C@@H](Cc1ccc2ccccc2c1)C(=O)O; Bta = N[C@@H](Cc1csc2ccccc12)C(=O)O; Pen = CC(C)(S)[C@H](N)C(=O)O; Tle = CC(C)(C)[C@H](N)C(=O)O; Pip = O=C(O)[C@@H]1CCCCN1

One may read the IC50 as the concentration needed to halve the response being measured. Lower therefore signals greater potency. As usually defined, the half-life is how long it takes for the measured level to halve. Higher therefore signals slow decline. The Kd is the equilibrium constant for the complex coming apart.

T2 sequence (Q15599 whole entry, the tested form may be a part): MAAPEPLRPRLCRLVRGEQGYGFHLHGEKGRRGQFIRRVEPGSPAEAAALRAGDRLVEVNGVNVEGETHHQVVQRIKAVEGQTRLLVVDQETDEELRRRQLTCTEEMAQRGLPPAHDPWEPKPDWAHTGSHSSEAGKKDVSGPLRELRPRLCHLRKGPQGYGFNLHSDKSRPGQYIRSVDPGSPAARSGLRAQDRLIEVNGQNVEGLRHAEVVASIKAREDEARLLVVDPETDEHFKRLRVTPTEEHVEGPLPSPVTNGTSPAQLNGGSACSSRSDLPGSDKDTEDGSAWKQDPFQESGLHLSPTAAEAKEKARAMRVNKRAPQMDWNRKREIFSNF
Sequence of Cystic fibrosis transmembrane conductance regulator (Homo sapiens), P13569 [F508del] (P13569 as listed by the source): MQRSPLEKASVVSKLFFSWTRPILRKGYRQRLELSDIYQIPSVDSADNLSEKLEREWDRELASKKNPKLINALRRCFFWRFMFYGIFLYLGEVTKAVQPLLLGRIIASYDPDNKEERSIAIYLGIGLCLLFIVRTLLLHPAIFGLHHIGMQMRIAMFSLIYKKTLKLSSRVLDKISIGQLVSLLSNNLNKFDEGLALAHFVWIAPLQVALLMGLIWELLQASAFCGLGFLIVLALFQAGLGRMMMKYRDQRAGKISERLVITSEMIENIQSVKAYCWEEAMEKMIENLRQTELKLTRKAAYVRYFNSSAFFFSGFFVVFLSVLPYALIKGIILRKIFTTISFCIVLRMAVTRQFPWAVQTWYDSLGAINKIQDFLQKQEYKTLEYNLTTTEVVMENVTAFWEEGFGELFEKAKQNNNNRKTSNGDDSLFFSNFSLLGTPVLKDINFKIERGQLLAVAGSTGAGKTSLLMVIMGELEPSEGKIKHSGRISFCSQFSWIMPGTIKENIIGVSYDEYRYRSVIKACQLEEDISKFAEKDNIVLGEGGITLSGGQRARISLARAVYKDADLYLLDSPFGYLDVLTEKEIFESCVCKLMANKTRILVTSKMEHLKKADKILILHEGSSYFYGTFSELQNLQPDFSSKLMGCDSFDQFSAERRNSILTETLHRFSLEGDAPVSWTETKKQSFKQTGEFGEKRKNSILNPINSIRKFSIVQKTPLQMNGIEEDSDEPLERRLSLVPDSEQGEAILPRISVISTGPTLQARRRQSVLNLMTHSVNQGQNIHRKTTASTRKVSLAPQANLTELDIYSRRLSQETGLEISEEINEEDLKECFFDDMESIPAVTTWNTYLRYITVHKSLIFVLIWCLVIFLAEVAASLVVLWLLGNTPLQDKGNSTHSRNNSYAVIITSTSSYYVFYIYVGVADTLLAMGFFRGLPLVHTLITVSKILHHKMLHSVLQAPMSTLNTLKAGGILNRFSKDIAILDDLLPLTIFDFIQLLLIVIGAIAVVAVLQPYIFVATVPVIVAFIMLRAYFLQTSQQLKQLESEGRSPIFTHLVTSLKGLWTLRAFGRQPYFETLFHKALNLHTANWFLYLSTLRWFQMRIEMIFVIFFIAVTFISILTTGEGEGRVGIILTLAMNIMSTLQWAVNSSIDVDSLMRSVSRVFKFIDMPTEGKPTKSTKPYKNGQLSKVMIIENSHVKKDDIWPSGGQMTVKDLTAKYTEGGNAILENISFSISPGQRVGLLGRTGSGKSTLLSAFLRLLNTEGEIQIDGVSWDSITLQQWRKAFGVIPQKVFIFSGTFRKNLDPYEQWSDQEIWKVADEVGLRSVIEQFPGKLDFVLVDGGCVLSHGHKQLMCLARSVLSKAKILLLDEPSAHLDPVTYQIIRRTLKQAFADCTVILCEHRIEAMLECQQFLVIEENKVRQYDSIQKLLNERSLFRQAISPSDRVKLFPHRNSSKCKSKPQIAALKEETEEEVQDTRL

Turning to `N=C(N)NCCC[C@@H]1NC(=O)[C@H](Cc2ccc3ccccc3c2)NC(=O)[C@@H](Cc2ccccc2)NC(=O)[C@H](CCC(N)=O)NC(=O)[C@@H](CCCNC(=N)N)NC(=O)[C@H](CCCNC(=N)N)NC(=O)[C@@H](CCCNC(=N)N)NC1=O` (cyclo([2Nal]R[dR]R[dR]Q[dF])), the Drug uptake in [1] was 62%.
Take `CC(=O)N[C@@H](CS)C(=O)N[C@H](CCCNC(=N)N)C(=O)N[C@@H](CCCNC(=N)N)C(=O)N[C@@H](CCCNC(=N)N)C(=O)N[C@@H](Cc1ccc2ccccc2c1)C(=O)N[C@@H](Cc1csc2ccccc12)C(=O)N1CCCC[C@H]1C(=O)N[C@H](C(=O)N[C@H](C(=O)N[C@@H](CCCNC(=N)N)C(=O)N[C@H](C(=O)O)C(C)(C)C)[C@@H](C)O)C(C)(C)S` (Ac-C[dR]RR[2Nal][Bta][Pip][Pen]TR[Tle]-OH): in series [2], the IC50 was found to be 20 nM. Besides, the half-life at 100 µM in series [3] is > 24 h. The same compound gave a Drug uptake in series [4] of 61%.
With `CC(=O)N[C@H]1CSSC(C)(C)[C@@H](C(=O)N[C@H](C(=O)N[C@H](C(=O)N[C@@H](CCCNC(=N)N)C(=O)N[C@H](C(=O)O)C(C)(C)C)[C@@H](C)O)C(C)(C)C)NC(=O)[C@H](Cc2csc3ccccc23)NC(=O)[C@H](Cc2ccc3ccccc3c2)NC(=O)[C@H](CCCNC(=N)N)NC(=O)[C@H](CCCNC(=N)N)NC(=O)[C@@H](CCCNC(=N)N)NC1=O` (Ac-C[dR]RR[2Nal][Bta][Pen][Tle]TR[Tle]-OH; disulfide 1-7), in series [5], the inhibition result is “inactive”.
In the case of `CC(=O)N[C@H]1CSSC(C)(C)[C@@H](C(=O)N[C@H](C(=O)N[C@@H](CCCNC(=N)N)C(=O)N[C@H](C(=O)O)C(C)(C)C)[C@@H](C)O)NC(=O)[C@@H]2CCCCN2C(=O)[C@H](Cc2csc3ccccc23)NC(=O)[C@H](Cc2ccc3ccccc3c2)NC(=O)[C@H](CCCNC(=N)N)NC(=O)[C@H](CCCNC(=N)N)NC(=O)[C@@H](CCCNC(=N)N)NC1=O` (Ac-C[dR]RR[2Nal][Bta][Pip][Pen]TR[Tle]-OH; disulfide 1-8), the Drug metabolism entry in [6] is given as “Metabolite_Detected”. The Activity entry in series [7], in series [8] and in [9] was “Non-Toxic” each time. Moreover, the conc. at maximal effect in [10] was 100 nM. Further, the inhibition result in series [10] was “Dose-dependent effect”.
As to `CC(C)(CO)c1cc2cc(NC(=O)C3(c4ccc5c(c4)OC(F)(F)O5)CC3)c(F)cc2n1C[C@@H](O)CO`, in [11], the result was Active.
Turning to `C[C@@H](O)[C@H](NC(=O)[C@@H](NC(=O)[C@@H](NC(=O)[C@H](Cc1csc2ccccc12)NC(=O)[C@H](Cc1ccc2ccccc2c1)NC(=O)[C@H](CCCNC(=N)N)NC(=O)[C@H](CCCNC(=N)N)NC(=O)[C@@H](CCCNC(=N)N)NC(=O)[C@H](CS)NC(=O)COCCOCCNC(=O)c1ccc2c(c1)C(=O)OC21c2ccc(O)cc2Oc2cc(O)ccc21)C(C)(C)S)C(C)(C)C)C(=O)N[C@@H](CCCNC(=N)N)C(=O)N[C@H](C(=O)O)C(C)(C)C`, the Kd was 560 nM in series [12], 49 nM in [13], 330 nM in series [14] and 2820 nM in [15]. Further, the Ratio in series [16] was 11.4; in [17], 6.7.
